High-throughput results as filed in PubChem BioAssay.
Rows were chosen to be rich in hits. Some 2.1% of all compounds tested hit in one or more screens of this group.
p97 inhibitor: human p97 ATPase inhibition | P55072 | recombinant p97 ATPase, Kinase-Glo ATP luminescence, 3 h | inhibition, % at 8 µM | actives 0.42% (n = 220,000); in the data active means inhibition above about 15%;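 further: 0% = DMSO vehicle and 100% = wells lacking enzyme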
Tb hexokinase: T. brucei hexokinase 1 inhibition; recombinant TbHK1, G6PDH-coupled NADH A340; inhibition, % at 10 µM; actives 0.11% (n = 220,000); AID 1430;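 active means inhibition of 50% or more in the single-dose primary screen; inactive means inhibition below 50%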
Runt-SMMHC FRET: blocks binding of human RUNX1 Runt domain to CBFb-SMMHC; Q01196+Q13951; Cerulean-Runt/Venus-CBFb-SMMHC FRET ratio 530/480, 1 h; inhibition, % at 20 µM; actives 0.74% (n = 220,000); AID 1434;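 active means mean inhibition across duplicate retests at 20 µM reaching about 50%, limit read from the data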;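 further: 0% = DMSO wells and 100% = wells with excess untagged CBFb-SMMHC; inhibitors lower the FRET ratio by blocking Runt binding to CBFb-SMMHC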
Target sequence (Q01196 whole entry, looked up, the tested form may be a part): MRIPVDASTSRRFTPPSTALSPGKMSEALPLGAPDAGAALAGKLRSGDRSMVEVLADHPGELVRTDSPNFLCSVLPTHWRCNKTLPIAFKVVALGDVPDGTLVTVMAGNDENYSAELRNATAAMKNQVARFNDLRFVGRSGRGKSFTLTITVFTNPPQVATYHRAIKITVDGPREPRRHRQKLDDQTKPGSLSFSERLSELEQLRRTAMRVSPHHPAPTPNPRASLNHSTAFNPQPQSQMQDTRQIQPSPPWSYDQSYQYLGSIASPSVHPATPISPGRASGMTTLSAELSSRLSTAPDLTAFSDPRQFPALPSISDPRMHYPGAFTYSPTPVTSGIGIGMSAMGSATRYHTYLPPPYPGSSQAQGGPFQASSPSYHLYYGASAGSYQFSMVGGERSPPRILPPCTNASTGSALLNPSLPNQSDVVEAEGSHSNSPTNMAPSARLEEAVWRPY
Target sequence (Q13951 whole entry, looked up, the tested form may be a part): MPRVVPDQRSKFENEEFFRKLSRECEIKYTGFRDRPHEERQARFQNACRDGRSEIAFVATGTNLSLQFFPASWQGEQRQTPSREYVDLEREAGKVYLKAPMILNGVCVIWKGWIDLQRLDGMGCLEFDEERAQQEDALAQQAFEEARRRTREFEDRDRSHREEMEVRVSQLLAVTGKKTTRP
RanGTP-Imp inh: inhibitors of RanGTP-importin-beta interaction, primary screen, biochemical, FRET, CFP-Ran, YFP-importin-beta, homogeneous | cell-free CFP-Ran/YFP-importin-beta FRET ratio | inhibition, % (concentration not given with the values) | actives 1.1% (n = 300,000) | AID 2216;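 active means more than half of the replicate wells show a fall in the fluorescence ratio signal beyond about 16%, limit read from the data, passing the limit was not always enough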;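 further: 0% = DMSO wells and 100% = Ran loaded with GDP instead of GTP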
Runt-CBFb FRET: blocks binding of human RUNX1 Runt domain to CBFb. Cerulean-Runt/Venus-CBFb FRET ratio 530/480, 1 h. AID 1496. Q01196+Q13951. inhibition, % at 20 µM. actives 0.46% (n = 220,000);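 active means inhibition over about 50% at 20 µM in the single-dose screen, limit read from the data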;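 further: 0% = DMSO wells and 100% = excess unlabeled CBFb competitor control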
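Measured by: fluorescence energy transfer, 422 nm excitation, 530/480 nm emission; Assay system: Cerulean-Runt domain; Medium: Tris pH 7.5 buffer with BSA; Measure: loss of energy transfer signal; Controls: 5 µM unlabeled CBFb as full-inhibition high control; Incubation: protein complex preformed 1 h, compound exposure 1 h, room temperature, dark.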
Hck Nef HTS: inhibitors of human Hck kinase activated by Nef. P08631. Recombinant Hck-YEEI plus Nef, Z-Lyte FRET kinase assay. inhibition, % at 20 µM. actives 0.68% (n = 220,000). AID 463187;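 active means Hck-Nef kinase inhibition above about 50%, limit read from the data; inactive means inhibition below that limit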;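 further: 0% = DMSO with Hck plus Nef and 100% = Hck alone without Nef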
* marks the source's active call; other numbers are inactive results; ? = inconclusive; nt = no result shown; + = active, no number.

SMILES | p97 inhibitor | Tb hexokinase | Runt-SMMHC FRET | RanGTP-Imp inh | Runt-CBFb FRET | Hck Nef HTS
COc1ccc(C2=CC(c3ccco3)n3ncnc3N2)cc1 (configuration not stated) | 8 | -12 | 87* | nt | -64 | -48
COc1ccc(CCNC(=O)C(=O)NCCCN2CCOCC2)cc1 | 0 | 5 | 0 | 1 | 2 | -21
CC1Cc2cc(S(=O)(=O)N3CCC(C(N)=O)CC3)ccc2N1C(=O)C1CC1 (configuration not stated) | nt | nt | nt | 18* | nt | nt
CCc1sc(C(=O)Nc2ccccc2N2CCOCC2)cc1C | 1 | -3 | -4 | -1 | -3 | -2
Cc1ccc(C)c(N(C(=O)c2csnn2)C(C(=O)NC2CCCCC2)c2ccccn2)c1 (configuration not stated) | nt | nt | nt | 0 | nt | nt
CCOC(=O)C1=C(C)NC2=C(C(=O)CC(C)(C)C2)C1c1cccc(C)n1 (configuration not stated) | 4 | 3 | 88* | ? | 37 | 31
CCOC(=O)c1c(NC(=S)Nc2ccccc2)sc2c1CCN(CCc1ccccc1)C2 | 3 | 4 | 86 | nt | 94* | 10
CCOC(=O)c1sc2ncnc(Nc3cccc(C(=O)O)c3)c2c1C | nt | nt | nt | 2 | nt | nt
CCN(CC)S(=O)(=O)c1ccc(NC(=O)CO/N=C(\N)c2ccccc2)cc1 | nt | nt | nt | -2 | nt | nt
COc1ccc(N2CCN(CCCNC(=O)Cn3c(=O)c4cccn4c4cccnc43)CC2)cc1 | nt | nt | nt | -1 | nt | nt
N=c1c(C(=O)NCCc2ccccc2)cc2c(=O)n3ccccc3nc2n1CCCN1CCOCC1 | nt | nt | nt | 175* | nt | nt
Cc1cccn2c(=O)c3cc(C(=O)N4CCOCC4)n(C)c3nc12 | nt | nt | nt | 4 | nt | nt
Cc1ccc(S(=O)(=O)C(C#N)c2nc3ccccc3nc2OC(C)C)cc1 (configuration not stated) | -1 | -4 | -23 | 6 | -3 | 0
O=C(CN1CC[n+]2c(-c3cccs3)csc21)c1ccc(Br)cc1 | 4 | -17 | 1 | 2 | 3 | 4
CCCN1CCC2(CC1)C(C#N)=C(N)Oc1c2sc2nc(C)cc(C)c12 | 0 | 2 | 12 | 26* | 6 | 3
NS(=O)(=O)c1cc(C(=O)N2CCNC(=O)C2)ccc1Cl | nt | nt | nt | -4 | nt | nt
Cc1ccc(S(=O)(=O)N(C)C)cc1NC(=O)C1CCCN(C(=O)c2ccc(Cl)cc2)C1 (configuration not stated) | nt | nt | nt | -1 | nt | nt
COc1ccc(Nc2cc(Cl)nc(N)n2)cc1OC | 0 | -5 | 6 | 18* | 2 | 13
CCCCNC(=O)CCC(=O)Nc1ccc2nc(N3CCCCC3)cc(C)c2c1 | 1 | -8 | 4 | 4 | 0 | 69*
CN1c2ccc(Cl)cc2C(=O)NC1C1CC=CCC1 (configuration not stated) | -2 | 6 | 95* | 30* | 42 | -4
CCc1ccc[n+](-c2nc3ccccc3nc2C(=C=[N-])C#N)c1 | 1 | -9 | 5 | 31* | -17 | 30
Brc1ccccc1C1CC(c2ccccc2)=Nc2ccccc2N1 (configuration not stated) | 2 | 1 | -12 | 3 | -3 | 2
CCOC(=O)C(=CNc1cccnc1Oc1ccc(C)c2c1CCC2)C(=O)OCC | -7 | -28 | -2 | -1 | -4 | 13
COC(=O)c1c(NC(C)=O)sc2c1CCN(Cc1ccccc1)C2 | nt | nt | nt | 91* | nt | nt
N#CC1=C(N)Oc2cc3ccccc3cc2C1c1cccnc1 (configuration not stated) | 4 | -3 | -2 | -2 | -1 | -2
SMILES | p97 inhibitor | Tb hexokinase | Runt-SMMHC FRET | RanGTP-Imp inh | Runt-CBFb FRET | Hck Nef HTS
CCOc1cc(/C=C2\CCCc3c2nc2ccccc2c3C(=O)O)ccc1OC | nt | nt | nt | 47* | nt | nt
Cc1ccc(CN2CCN(Cc3nc4ccccc4nc3C)CC2CCO)cc1 (configuration not stated) | 4 | -14 | -2 | 2 | 3 | 15
CC1(C)Cc2c(sc3nc(C4CC4)n(N)c(=O)c23)CO1 | 3 | 1 | 1 | 2 | 98* | 22
CC(=O)N(CCC1(C(C)C)CCOC(C)(C)C1)C(C)c1cccs1 (configuration not stated) | -9 | -8 | -1 | 1 | -2 | 10
Cc1ccc(C)c(C(=O)C(C)Sc2nc3nn(-c4ccccc4)c(=O)c-3c3n2CCCCC3)c1 (configuration not stated) | nt | nt | nt | -4 | nt | nt
C=CCn1c(=N)c(C(=O)NCCCOC)cc2c(=O)n3ccccc3nc21 | 1 | -16 | 82* | 175* | 9 | +
